Screens deposited in PubChem BioAssay by several laboratories.
CRFBP-R2 block – antagonists of CRF-BP/CRF-R2 complex, primary screen, cell-based, HEK293, calcium dye fluorescence, uHTS; inhibition, % at 11.8 µM; actives 0.59% (n = 350,000); CRF-induced calcium fluorescence;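 active = inhibition of the ligand-induced calcium signal above about 50% at the single tested concentration, limit read from the data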
TRPML3 agonist – human TRPML3 channel agonists, primary screen, cell-based, HEK293 TRPML3-YFP, Fluo-8 calcium fluorescence, 3 µM | Mucolipin-3 (Homo sapiens), Q8TDD5 | 100% = the carbachol control signal | activation, % at 3 µM | actives 0.29% (n = 220,000);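 active = activation above its plate's cutoff, the mean activation of the plate's test wells plus 3 SD, cut at about 12% in these data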;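 note: 0% = DMSO only wells and 100% = carbachol wells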
Target sequence (Q8TDD5 whole entry, looked up): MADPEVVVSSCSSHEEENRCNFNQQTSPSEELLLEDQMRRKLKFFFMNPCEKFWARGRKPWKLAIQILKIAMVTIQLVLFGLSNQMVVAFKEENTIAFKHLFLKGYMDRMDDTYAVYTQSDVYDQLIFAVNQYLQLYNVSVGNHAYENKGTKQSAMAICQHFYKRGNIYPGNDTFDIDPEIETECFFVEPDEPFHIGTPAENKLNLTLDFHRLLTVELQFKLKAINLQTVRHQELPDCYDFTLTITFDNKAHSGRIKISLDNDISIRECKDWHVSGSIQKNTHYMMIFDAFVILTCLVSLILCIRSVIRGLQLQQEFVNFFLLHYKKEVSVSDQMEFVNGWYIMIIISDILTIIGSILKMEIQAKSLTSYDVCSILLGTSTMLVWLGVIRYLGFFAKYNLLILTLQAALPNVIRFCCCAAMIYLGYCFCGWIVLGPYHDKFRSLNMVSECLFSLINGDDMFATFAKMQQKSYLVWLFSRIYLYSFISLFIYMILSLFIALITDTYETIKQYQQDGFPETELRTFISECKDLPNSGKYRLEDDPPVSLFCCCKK
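Test system – HEK293 line with stable expression of human TRPML3-YFP channel · Control set – carbachol 87 µM final as high control (100%), DMSO as low control (0%) · Signal – Fluo-8 calcium dye fluorescence, ex 470-495, em 515-575 nm · Incubation – 1-h 37 °C dye load, 5-s basal, 120-s post-compound reads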
GPR7 antag – GPR7 receptor antagonists, primary screen, cell-based, fluorescence, single concentration. AID 1861, 2009. actives 1.1% (n = 290,000). Neuropeptides B/W receptor type 1 (Homo sapiens), P48145. inhibition, % at 4.4 µM. GPR7-expressing cells, fluorescence antagonist assay; in the data active = inhibition above about 16%, passing the limit was not always enough;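 note: cells stimulated with the agonist NPW; 0% = agonist with vehicle and 100% = vehicle without agonist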
TRPN1 ag – zebrafish TRPN1 channel agonists, primary screen, cell-based, HEK293, calcium fluorescence. HEK293 zebrafish TRPN1-YFP, Fluo-8 calcium fluorescence; 100% = response to 87 µM carbachol. activation, % at 3 µM. transient receptor potential cation channel N1 (TRPN1/NompC), Danio rerio. actives 0.18% (n = 220,000);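 active = activation above its plate's cutoff, the mean activation of test wells on that plate plus 3 SD, cut at about 19% in these data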;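 note: 0% = DMSO alone and 100% = 87 µM carbachol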
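Material: zebrafish TRPN1-YFP in HEK293 cells. Doses: one dose of 3 µM, 0.3% DMSO. Incubation: dye 1 h 37 °C plus 30 min RT. Measured by: intracellular calcium fluorescence with Fluo-8.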
CRFR2-BP ag – agonists of CRF-BP/CRF-R2 complex, primary screen, cell-based, HEK293, calcium dye fluorescence, uHTS. CRF-binding protein / CRF receptor 2 complex (human). calcium dye fluorescence (FLIPR); percent of saturating CRF peptide response. activation, % at 13.2 µM. actives 0.46% (n = 350,000). AID 588473, 2011;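 active = activation of at least 50%, plus an integration ratio under a set limit after plate pattern correction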;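 note: plate controls were neutral control wells without compound for no effect and CRF at EC100 for full effect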
TRPN1 counter – zebrafish TRPN1 channel agonists, counter-screen for TRPML3 agonist project, cell-based, HEK293 TRPN1-YFP, Fluo-8 calcium; activation, % at 3 µM; Fluo-8 calcium fluorescence; scaled: carbachol wells 100%, DMSO wells 0%; AID 1525, 2009; actives 10% (n = 310); shares compounds with TRPML3 agonist;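 active = mean activation over replicates above a set limit taken from the earlier TRPN1 channel primary screen, cut at about 19% in these data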;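 note: 100% = carbachol and 0% = 0.3% DMSO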
TRPML3 confirm – human TRPML3 channel agonists, confirmation, cell-based, HEK293 TRPML3-YFP, Fluo-8 calcium, triplicate; shares compounds with TRPML3 agonist; Fluo-8 calcium fluorescence; 100% set by carbachol, 0% by DMSO; activation, % at 3 µM; actives 80% (n = 310);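 active = activation above a set limit derived from the earlier primary screen, cut at about 12% in these data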
An asterisk follows results filed as active; / = not tested or not shown. Only some compounds are listed: those with a hit (about 2% of all), similar ones and a draw of the others.

SMILES	CRFBP-R2 block	TRPML3 agonist	GPR7 antag	TRPN1 ag	CRFR2-BP ag	TRPN1 counter	TRPML3 confirm
CC(=O)N1CCSc2ccc(S(=O)(=O)NCc3ccc(F)cc3)cc21	-10	/	-14	/	2	/	/
COC(=O)c1[nH]c2c(c1C)C(=O)CC(c1cccs1)C2 (configuration not stated)	5	26*	3	1	-2	0	0
O=C(CSc1ccc(-c2ccc(-n3cccn3)cc2)nn1)Nc1ccccc1F	-8	/	/	/	0	/	/
COc1ccccc1N1CCN(C(=O)C2CCCCN2S(=O)(=O)c2ccc(C)cc2)CC1 (configuration not stated)	9	14*	-11	1	-3	0	11
O=C(COC(=O)c1nc(Cl)ccc1Cl)Nc1ccc2[nH]c(=O)[nH]c2c1	25	/	/	/	0	/	/
COC(=O)c1ccc(CNC(=O)CSC(C)C(=O)Nc2cc(C)on2)cc1 (configuration not stated)	-7	/	/	/	0	/	/
Cc1cccn2c(=O)c(C(=O)NCCCN3CC(C)CC(C)C3)c(O)nc12 (configuration not stated)	-4	/	/	/	2	/	/
CSc1nsc(/C=C/Nc2cccc(Cl)c2)c1C#N	-5	40*	-7	1	-1	0	14*
O=S(=O)(C=C(c1ccccc1)c1ccccc1)c1ccccc1	-4	83*	-8	0	1	-2	64*
CCOC(=O)c1c(/N=C/c2cc(OC)cc([N+](=O)[O-])c2O)sc(C)c1C	8	0	-7	-1	0	/	/
CC(c1ccccc1)N(NC(=O)C(O)(c1ccccc1)c1ccccc1)C(=O)c1ccccc1 (configuration not stated)	6	13*	4	-1	0	-1	65*
O=S(=O)(c1ccccc1)C1(S(=O)(=O)c2ccccc2)CCCC1	3	18*	-13	2	0	1	29*
O=C1c2cccc3cccc(c23)C(=O)N1Cc1cccnc1	-5	0	-11	1	-1	/	/
Cc1ccc(S(=O)(=O)N2CCC(C)CC2)c([N+](=O)[O-])c1	6	48*	-6	-1	-3	-1	60*
O=C(CCNC(=O)N1CC(=O)Nc2ccccc21)Nc1ccc(Br)cc1F	8	/	0	/	0	/	/
COC(=O)[C@]1(Cc2ccccc2)N[C@H](CN(C)C(=O)Nc2ccc(C)cc2)[C@@H]2C(=O)N(C)C(=O)[C@@H]21	-14	/	/	/	2	/	/
COc1ccc(S(=O)(=O)NC2CCCCC2)c(C)c1C	2	14*	-9	-2	-4	-1	15*
COC(=O)c1c(NC(=O)COC(=O)[C@@H](NS(=O)(=O)c2ccc(C)cc2)C(C)C)sc2c1CCC2	-22	29*	-8	0	1	-1	50*
COc1cccc(NC(=O)c2ccc3c(c2)CCCC3)c1	-1	/	-8	/	-1	/	/
C[N+](C)(C)C/C=C1/COCO1	-15	52*	3	8	8	14	40*
O=C(CSc1nnnn1-c1cccc(C(=O)O)c1)NC(c1ccccc1)c1ccccc1	5	1	-8	1	-2	/	/
CCN1CCN(c2oc(COc3ccc(-c4ccccc4)cc3)nc2C#N)CC1	-2	0	12	2	0	/	/
COc1ccc(C(=O)CSc2nnn(-c3cccc(NC(C)=O)c3)n2)cc1	-53	12*	12	7	69*	12	21*
CCOP(=O)(OCC)c1nc(-c2ccccc2)oc1N1CCCCC1	0	/	-7	/	-2	/	/
CC1CCN(S(=O)(=O)c2ccc(C(C)C)cc2)CC1	-257	68*	6	2	90*	8	118*
SMILES	CRFBP-R2 block	TRPML3 agonist	GPR7 antag	TRPN1 ag	CRFR2-BP ag	TRPN1 counter	TRPML3 confirm
CC(C)[C@H](NS(=O)(=O)c1ccc2c(c1)OCCO2)C(=O)OCC(=O)Nc1cccc(Cl)c1Cl	-70	20*	3	0	2	1	33*
O=S(=O)(NCCNc1ncc(C(F)(F)F)cc1Cl)C(F)(F)F	24	14*	-7	15	39	21*	9
CCN(CC)c1ccc(NC(=O)COc2ccc(N(C)S(=O)(=O)c3cccs3)cc2)cc1	-5	14*	-3	-1	2	1	28*
COc1ccc([C@@H]2[C@@H]3C(=O)N(C(C)(C)C)C(=O)[C@@H]3[C@]3(C)C(=O)N(c4cccc(Cl)c4)C(=O)N23)cc1	7	/	/	/	-1	/	/
O=S(=O)(Nc1ccccc1N1CCCCC1)c1ccc(F)cc1F	3	16*	7	-3	0	-3	11
COc1ccc(S(=O)(=O)N2CCCCCC2)cc1Br	-5	106*	4	-2	-5	-2	70*
CCCCC(CC)C(=O)Nc1ncc([N+](=O)[O-])s1 (configuration not stated)	-36	13*	-5	14	29	16	6
C[C@@H]1CN([C@@H](C)CO)C(=O)CCCn2nncc2CO[C@H]1CN(C)S(=O)(=O)c1cn(C)cn1	-1	/	/	/	-1	/	/
Cc1ccc(NC(=O)c2cccc(S(=O)(=O)N(C)C3CCCCC3)c2)nc1	-12	/	/	/	0	/	/
CC(C)N(C(=O)c1ccc2nc(-c3ccccc3)c(-c3ccccc3)nc2c1)C(C)C	-35	84*	-15	-1	0	-1	104*
COc1ccc(N(CC(=O)N2CCCCC2)S(=O)(=O)c2ccccc2)c(OC)c1	3	71*	-2	1	-1	2	121*
NC(=O)c1ncn([C@@H]2O[C@H](CNCc3ccc(OCC(=O)Nc4nccs4)cc3)[C@@H](O)[C@H]2O)n1	3	/	/	/	0	/	/
CN(C)CCCNC(=O)C(=O)Nc1cc2c3c(c1)CCC(=O)N3CCC2	-10	/	-9	/	0	/	/
CC1CCN(S(=O)(=O)c2ccc(Br)s2)CC1	-21	20*	-5	-1	-1	-2	19*
CCCCCCN1C[C@H](n2cc(COC(=O)c3ccccc3)nn2)[C@@H](O)C[C@@H]1c1ccc(C)cc1	0	/	/	/	5	/	/
CCOc1ccc(S(=O)(=O)NC(C)(C)C)cc1-c1nc2c(C(C)(C)C)nn(C)c2c(=O)[nH]1	-83	24*	-13	-1	-1	2	147*
